Assay results taken from ChEMBL document CHEMBL4308874, “Discovery and optimization of 3,4,5-trimethoxyphenyl substituted triazolylthioacetamides as potent tubulin polymerization inhibitors” (Bioorg Med Chem Lett, 2019).

Legend:
[1] = test system: HT-29; test: Cytotoxicity against human HT-29 cells assessed as inhibition of cell growth after 48 hrs by MTT assay; type: functional, cell-based; details: HT-29, 48 h
[2] = test system: HeLa; test: Cytotoxicity against human HeLa cells assessed as inhibition of cell growth after 48 hrs by MTT assay; type: functional, cell-based
[3] = target: Tubulin (Homo sapiens) (UniProt P68371+Q9H4B7+P0DPH7+P68366+Q13509+Q71U36+P04350+Q3ZCM7+P07437+P68363+Q9BQE3+Q6PEY2+Q13885+Q9BVA1+Q9BUF5); test: Inhibition of tubulin (unknown origin) polymerization at 10 uM relative to control; type: protein-complex assay
Procedure, shortened: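 Tubulin polymerization inhibition measured with compound at a final concentration of 10 μM, expressed as percent inhibition.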

[4] = test system: HeLa; test: Cell cycle arrest in human HeLa cells assessed as accumulation at S phase at 0.5 uM after 48 hrs by propidium iodide staining based flow cytometry (reference value: 20.31%); type: functional
[5] = test system: HeLa; test: Cell cycle arrest in human HeLa cells assessed as accumulation at G0/G1 phase at 0.5 uM after 48 hrs by propidium iodide staining based flow cytometry (reference value: 66.77%); type: functional
[6] = test system: HeLa; test: Cell cycle arrest in human HeLa cells assessed as accumulation at G2/M phase after 48 hrs by propidium iodide staining based flow cytometry; type: functional
[7] = test system: HeLa; test: Cell cycle arrest in human HeLa cells assessed as accumulation at G0/G1 phase at 0.25 uM after 48 hrs by propidium iodide staining based flow cytometry (reference value: 66.77%); type: functional
[8] = test system: HeLa; test: Cell cycle arrest in human HeLa cells assessed as accumulation at G2/M phase at 0.25 uM after 48 hrs by propidium iodide staining based flow cytometry (reference value: 12.91%); type: functional
[9] = test system: MCF7; test: Cytotoxicity against human MCF7 cells assessed as inhibition of cell growth after 48 hrs by MTT assay; type: functional, cell-based; details: MCF7, 48 h
[10] = test system: HeLa; test: Cell cycle arrest in human HeLa cells assessed as accumulation at G2/M phase at 0.5 uM after 48 hrs by propidium iodide staining based flow cytometry (reference value: 12.91%); type: functional
[11] = test system: HEK293; test: Cytotoxicity against HEK293 cells assessed as inhibition of cell growth after 48 hrs by MTT assay; type: cell-based; details: Homo sapiens, HEK293, 48 h
[12] = test system: HeLa; test: Cell cycle arrest in human HeLa cells assessed as accumulation at S phase at 0.25 uM after 48 hrs by propidium iodide staining based flow cytometry (reference value: 20.31%); type: functional
[13] = test system: HCT-116; test: Cytotoxicity against human HCT116 cells assessed as inhibition of cell growth after 48 hrs by MTT assay; type: functional, cell-based; details: HCT-116, 48 h
[14] = target: Tubulin; test: Inhibition of tubulin (unknown origin) polymerization; type: protein-complex assay, Homo sapiens

Row | inhibition [3] [%] | Compound | IC50 [1] [µM] | IC50 [2] [µM] | IC50 [9] [µM] | IC50 [13] [µM] | further results
1 |  | COc1ccc(/C=C\c2cc(OC)c(OC)c(OC)c2)cc1O [COMBRETASTATIN A4] | 1.96 | 0.007 |  |  | 
2 | 38 | CCc1ccc(NC(=O)CSc2nnc(-c3cc(OC)c(OC)c(OC)c3)n2N)cc1 | 0.84 | 0.05 | 25.4 | 71.4 | Activity [4]: 2%; Activity [5]: 43.23%; Activity [6]: Dose-dependent effect; Activity [7]: 47.35%; Activity [8]: 27.3%; Activity [10]: 54.77%; IC50 [11]: > 100 µM; Activity [12]: 25.35%
3 |  | COc1ccc(NC(=O)CSc2nnc(-c3cc(OC)c(OC)c(OC)c3)[nH]2)cc1 | > 100 | > 100 | > 100 | > 100 | 
4 |  | CCCc1ccc(NC(=O)CSc2nnc(-c3cc(OC)c(OC)c(OC)c3)[nH]2)cc1 | > 100 | > 100 | > 100 | > 100 | 
5 |  | COc1cc(-c2nnc(SCC(=O)Nc3ccc(C)cc3)[nH]2)cc(OC)c1OC | > 100 | > 100 | > 100 | > 100 | 
6 | 17 | COc1cc(-c2nnc(SCC(=O)Nc3ccc(C)cc3)n2-n2cccc2)cc(OC)c1OC | 2.94 | > 100 | > 100 | 26.6 | 
7 | 21 | COc1cc(-c2nnc(SCC(=O)N(C)c3ccc(C)cc3)n2N)cc(OC)c1OC | > 100 | 21.3 | > 100 | > 100 | 
8 | 11 | CCc1ccc(NC(=O)CSc2nnc(-c3cc(OC)c(OC)c(OC)c3)[nH]2)cc1 | > 100 | 33.9 | > 100 | > 100 | 
9 | 18 | COc1cc(-c2nnc(SCC(=O)Nc3ccc(C)c(C)c3)n2N)cc(OC)c1OC | 1.21 | 0.88 | > 100 | > 100 | 
10 |  | COc1ccc(NC(=O)CSc2nnc(-c3cc(OC)c(OC)c(OC)c3)n2N)cc1O | > 100 | 34.8 | > 100 | > 100 | 
11 |  | COc1cc(-c2nnc(SCC(=O)c3ccc(Cl)cc3)n2-n2cccc2)cc(OC)c1OC | > 100 | > 100 | > 100 | > 100 | 
12 |  | COc1cc(-c2nnc(SCC(=O)Nc3ccc(N(C)C)cc3)n2N)cc(OC)c1OC | 43.1 | 23.8 | > 100 | > 100 | 
13 |  | COc1ccc(NC(=O)CSc2nnc(-c3cc(OC)c(OC)c(OC)c3)n2N)cc1OC | > 100 | 54.2 | > 100 | > 100 | 
14 | 19 | CCCc1ccc(NC(=O)CSc2nnc(-c3cc(OC)c(OC)c(OC)c3)n2N)cc1 | 50.8 | 18.7 | 41.2 | 41.8 | 
15 | 25 | COc1cc(-c2nnc(SCC(=O)Nc3cccc(C)c3)n2N)cc(OC)c1OC | 4.87 | 2.96 | 47.1 | > 100 | 
16 |  | COc1cc(-c2nnc(SCC(=O)Nc3ccc(N4CCCCC4)cc3)n2N)cc(OC)c1OC | 75.3 | 54.9 | > 100 | > 100 | 

Row | inhibition [3] [%] | Compound | IC50 [1] [µM] | IC50 [2] [µM] | IC50 [9] [µM] | IC50 [13] [µM] | further results
17 |  | COc1cc(-c2nnc(SCC(=O)NC3CCCCC3)n2N)cc(OC)c1OC | > 100 | 59.7 | 80.6 | > 100 | 
18 |  | COc1cc(-c2nnc(SCC(=O)Nc3ccc(C)cc3F)n2N)cc(OC)c1OC | 0.13 | 0.04 | > 100 | > 100 | IC50 [11]: 61.1 µM
19 | 25 | COc1ccccc1NC(=O)CSc1nnc(-c2cc(OC)c(OC)c(OC)c2)n1N | 0.13 | 0.16 | > 100 | 82.9 | IC50 [11]: > 100 µM
20 | 24 | COc1ccc(NC(=O)CSc2nnc(-c3cc(OC)c(OC)c(OC)c3)n2N)cc1 | 15.2 | 2.96 | > 100 | 61.1 | 
21 |  | COc1cccc(NC(=O)CSc2nnc(-c3cc(OC)c(OC)c(OC)c3)[nH]2)c1 | > 100 | > 100 | > 100 | > 100 | 
22 |  | COc1cccc(NC(=O)CSc2nnc(-c3cc(OC)c(OC)c(OC)c3)n2N)c1 | 3.15 |  | 52.6 |  | 
23 |  | COc1ccc(NC(=O)CSc2nnc(-c3cc(OC)c(OC)c(OC)c3)[nH]2)cc1O | > 100 | > 100 | > 100 | > 100 | 
24 |  | COc1cc(-c2nnc(SCC(=O)Oc3ccc(C)cc3)n2N)cc(OC)c1OC | > 100 | > 100 | > 100 | > 100 | 
25 |  | COc1cc(-c2nnc(SCC(=O)Nc3c(C)cc(C)cc3C)n2N)cc(OC)c1OC | > 100 | 82.8 | > 100 | > 100 | 
26 |  | COc1cc(-c2nnc(SCC(=O)c3ccc(C)cc3)n2-n2cccc2)cc(OC)c1OC | > 100 | > 100 | > 100 | > 100 | 
27 |  | COc1cc(-c2nnc(SCC(=O)Nc3ccc(C(C)C)cc3)n2N)cc(OC)c1OC | > 100 | 13.7 | > 100 | 74.8 | 
28 |  | COc1cc(-c2nnc(SCC(=O)Nc3ccc(C(C)(C)C)cc3)n2N)cc(OC)c1OC | > 100 | 49.6 | > 100 | > 100 | 
29 | 55 | COc1cc(-c2nnc(SCC(=O)Nc3ccc(C)cc3)n2N)cc(OC)c1OC | 0.82 | 1.61 | 26.8 |  | IC50 [14]: 5.9 µM
30 |  | COc1ccc(NC(=O)CSc2nnc(-c3cc(OC)c(OC)c(OC)c3)n2-n2cccc2)cc1 | > 100 | > 100 | > 100 | > 100 | 
31 |  | COc1ccc(NC(=O)CSc2nnc(-c3cc(OC)c(OC)c(OC)c3)n2-n2cccc2)cc1OC | > 100 | > 100 | > 100 | > 100 | 
